Reference: ChEMBL document CHEMBL1155343, “Discovery of N-(3-(morpholinomethyl)-phenyl)-amides as potent and selective CB2 agonists” (Bioorg Med Chem Lett, 2009)
“Also recorded” adds a separate entry of the source. Active and inactive are the calls of the source.

Tests used:
Homo sapiens = organism: Homo sapiens; experiment: Selectivity ratio, Ki for human CB1 receptor to Ki for human CB2 receptor
In short: (§1)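 Ki values are geometric means of at least three separate determinations. Selectivity is expressed as the ratio of the CB1 Ki to the CB2 Ki.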

Cannabinoid receptor 1 = Cannabinoid receptor 1 (Homo sapiens, UniProt P21554); experiment: Displacement of [3H]CP-55940 from human CB1 receptor expressed in CHO cells; format: cell-based; in short: as §1
Chain of Cannabinoid receptor 1 (P21554 whole entry): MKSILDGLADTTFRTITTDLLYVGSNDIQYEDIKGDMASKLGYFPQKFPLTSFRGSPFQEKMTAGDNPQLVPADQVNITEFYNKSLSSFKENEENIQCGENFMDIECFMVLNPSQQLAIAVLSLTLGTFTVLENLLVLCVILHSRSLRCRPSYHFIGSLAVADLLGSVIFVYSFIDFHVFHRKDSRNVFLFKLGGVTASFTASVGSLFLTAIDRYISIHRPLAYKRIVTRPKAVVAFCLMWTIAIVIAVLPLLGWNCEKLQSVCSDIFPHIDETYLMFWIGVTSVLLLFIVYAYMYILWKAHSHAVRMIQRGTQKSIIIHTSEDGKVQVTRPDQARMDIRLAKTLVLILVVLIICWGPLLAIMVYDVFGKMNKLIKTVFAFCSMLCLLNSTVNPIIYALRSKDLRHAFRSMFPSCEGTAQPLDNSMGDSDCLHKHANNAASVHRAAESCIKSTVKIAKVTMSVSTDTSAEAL

Cannabinoid receptor 2 [1] = biological target: T1, Cannabinoid receptor 2 (Homo sapiens, UniProt P34972); experiment: Displacement of [3H]CP-55940 from human CB2 receptor expressed in CHO cells; format: cell-based; in short: as §1
T1 sequence (P34972 whole entry): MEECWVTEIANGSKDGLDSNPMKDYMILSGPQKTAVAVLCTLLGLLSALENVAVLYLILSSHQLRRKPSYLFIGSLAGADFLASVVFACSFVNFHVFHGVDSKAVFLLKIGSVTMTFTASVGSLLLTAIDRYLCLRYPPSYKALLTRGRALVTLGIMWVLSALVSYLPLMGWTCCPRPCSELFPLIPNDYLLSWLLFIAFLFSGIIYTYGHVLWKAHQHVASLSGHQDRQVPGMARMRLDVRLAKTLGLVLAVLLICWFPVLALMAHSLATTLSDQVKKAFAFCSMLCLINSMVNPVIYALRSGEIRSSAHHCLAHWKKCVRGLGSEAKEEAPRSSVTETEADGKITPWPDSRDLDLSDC

[2] = Metabolic stability in human liver microsomes after 30 mins; format: ADME, Microsome; conditions: read-out: Stability
In short: (§2)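 Compounds incubated with liver microsomes for 30 min. Read-out is percent of parent compound remaining.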

[3] = Metabolic stability in rat liver microsomes after 30 mins; format: ADME, Microsome; conditions: read-out: Stability; in short: as §2
Cannabinoid receptor 2 [4] = biological target: T1, Cannabinoid receptor 2; experiment: Agonist activity at human CB2 receptor expressed in CHO cells by [35S]GTPgammaS binding assay; format: functional, cell-based
In short: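 [35S]GTPγS binding with membranes from transfected CHO cells expressing CB2. EC50 values are geometric means of at least three separate determinations.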

Mus musculus [5] = experiment: Toxicity in mouse hind paw incision model assessed as behavioral effects at 10 mg/kg, ip; format: organism-based; design: dose 10 mg/kg, route intraperitoneal; conditions: in vivo
Mus musculus [6] = experiment: Antiallodynic activity in mouse hind paw incision model of post-operative pain assessed as hind paw withdrawal threshold at 3 mg/kg, ip; format: functional, organism-based; design: dose 3 mg/kg
Mus musculus [7] = experiment: Antiallodynic activity in po dosed mouse hind paw incision model of post-operative pain assessed as hind paw withdrawal threshold; format: functional, organism-based
Mus musculus [8] = experiment: Antiallodynic activity in mouse hind paw incision model of post-operative pain assessed as hind paw withdrawal threshold at 10 mg/kg, ip; format: functional, organism-based; design: dose 10 mg/kg
Mus musculus [9] = experiment: Toxicity in mouse hind paw incision model assessed as behavioral effects at 3 mg/kg, ip; format: organism-based; design: dose 3 mg/kg, route intraperitoneal; conditions: in vivo

SMILES | Ratio Ki (Homo sapiens) | Ki (Cannabinoid receptor 1) [nM] | Ki (Cannabinoid receptor 2 [1]) [nM] | remaining at 0.5 h [2] [%] | remaining at 0.5 h [3] [%] | EC50 (Cannabinoid receptor 2 [4]) [nM] | Activity (Cannabinoid receptor 1) [%] | Activity (Mus musculus [5]) | Activity (Mus musculus [6]) | Activity (Mus musculus [7]) | Activity (Mus musculus [8]) | Activity (Mus musculus [9])
Cc1ccc(C(=O)NC2C3(C)CCC(C3)C2(C)C)cc1CC(=O)N1CCOCC1 (configuration not stated) | 5.6 | 3900 | 700 | – | – | – | – | – | – | – | – | –
Cc1c(CN2CCOCC2)cc(NC(=O)C2CCCCC2C)cc1C(F)(F)F (configuration not stated) | 6.5 | 110 | 17 | 2 | 2 | 42 | – | – | – | – | – | –
Cc1ccc(C(=O)NC2C(C)(C)[C@@H]3CC[C@@]2(C)C3)cc1CCCN1CCOCC1 (some centres not stated) | 34 | 2100 | 62 | – | – | 110 | – | – | – | – | – | –
Cc1ccc(C(=O)NC2C(C)(C)[C@@H]3CC[C@@]2(C)C3)cc1C(=O)N1CCOCC1 (some centres not stated) | – | > 5000 | 1200 | – | 26 | – | – | – | – | – | – | –
Cc1ccc(C(=O)NC2C(C)(C)[C@@H]3CC[C@@]2(C)C3)cc1CCN1CCOCC1 (some centres not stated) | 31 | 1400 | 45 | – | – | 64 | – | – | – | – | – | –
CCC(C)(C)C(=O)Nc1cc(CN2CCOCC2)c(C)cc1C | – | – | 530 | 61 | 42 | 500 | 18 | – | – | – | – | –
Cc1ccc(C(=O)NC2C(C)(C)[C@@H]3CC[C@@]2(C)C3)cc1CCC(=O)N1CCOCC1 (some centres not stated) | 20 | 1700 | 83 | – | – | – | – | – | – | – | – | –
Cc1ccc(C(=O)NC2C(C)(C)[C@@H]3CC[C@@]2(C)C3)cc1CN1CCOCC1 (some centres not stated) | 58 | 1100 | 19 | – | – | 42 | – | – | – | – | – | –
CCC(C)(C)C(=O)Nc1ccc(C)c(CN2CCOCC2)c1 | – | – | 120 | 56 | 29 | 110 | 4 | – | – | – | – | –
Cc1cc(NC(=O)C2CCCCC2C)cc(CN2CCOCC2)c1C (configuration not stated) | 63 | 540 | 8.6 | 32 | 1 | 21 | – | – | – | – | – | –
CC(C(=O)Nc1ccc2c(c1)C(N1CCOCC1)CCC2)(C(F)(F)F)C(F)(F)F (single isomer, unassigned) | – | 1300 | 2.3 | – | – | 3.6 | – | – | – | – | – | –
Cc1cc(C)c(NC(=O)C2CCCCC2C)cc1CN1CCOCC1 (configuration not stated) | – | – | 440 | 49 | 67 | 590 | 14 | – | – | – | – | –
Cc1ccc(C(=O)NC2C(C)(C)[C@@H]3CC[C@@]2(C)C3)cc1N1CCOCC1 (some centres not stated) | 30 | 9000 | 300 | – | – | – | – | – | – | – | – | –
Cc1ccc(NC(=O)C2CCCCC2C)cc1CN1CCOCC1 (configuration not stated) | 23 | 1600 | 70 | 38 | 2.2 | 76 | – | – | – | – | – | –
CC(C(=O)Nc1ccc2c(c1)C(N1CCOCC1)CCC2)(C(F)(F)F)C(F)(F)F (single isomer, unassigned; enantiomer 2) | – | > 5000 | 120 | – | – | 72 | – | – | – | – | – | –
Cc1cc(NC(=O)C(C)(C(F)(F)F)C(F)(F)F)cc(CN2CCOCC2)c1C | 190 | 500 | 2.7 | 31 | 3.1 | 5.5 | – | Non-toxic; also recorded: Not Active | Active | inactive | Active | –
Cc1ccc(C(=O)NC2C(C)(C)[C@@H]3CC[C@@]2(C)C3)cc1S(=O)(=O)N1CCOCC1 (some centres not stated) | 31 | 130 | 3.9 | – | – | 6.6 | – | – | – | – | – | –
Cc1cc(F)c(NC(=O)C2CCCCC2C)cc1CN1CCOCC1 (configuration not stated) | – | – | 37 | 36 | 15 | 49 | 31 | – | – | – | – | –
CCC(C)(C)C(=O)Nc1cc(CN2CCOCC2)c(C)cc1F | – | – | 120 | 57 | 20 | 200 | 10 | – | – | – | – | –
CC(C(=O)Nc1ccc2c(c1)C(N1CCOCC1)CCC2)(C(F)(F)F)C(F)(F)F (stereo in doubt; 43) | – | 3400 | 10 | – | – | 41 | – | – | – | – | – | –
Cc1ccc(NC(=O)C(C)(C(F)(F)F)C(F)(F)F)cc1CN1CCOCC1 | 390 | 6300 | 16 | 42 | 0.9 | 14 | – | – | – | – | – | –
CN1CC[C@]23c4c5ccc(O)c4O[C@H]2[C@@H](O)C=C[C@H]3[C@H]1C5 [MORPHINE] | – | – | – | – | – | – | – | – | – | – | – | Not Active
